# Assay results of several laboratories.
# Observed: enzyme activity
# Action: inhibitor
# MAP3K11: Mitogen-activated protein kinase kinase kinase 11 (MAP3K11, Homo sapiens, UniProt Q16584)
# MAP3K1: Mitogen-activated protein kinase kinase kinase 1 (MAP3K1, Homo sapiens, UniProt Q13233)
# HIPK1: Homeodomain-interacting protein kinase 1 (HIPK1, Homo sapiens, UniProt Q86Z02)
Compound,target,technique,tested at,remaining activity
O=C(NCCCNc1nc(Nc2cccc(CN3CCOCC3)c2)ncc1C1CC1)C1CCC1,MAP3K11,radiometric,1 µM,38%
CCCOc1ccc(OC)c(F)c1C(=O)c1ccc(C(=O)N[C@@H]2CNC[C@H]2NC(=O)c2ccc3[nH]ncc3c2)cc1,"Mitogen-activated protein kinase 1 (Mapk1, Mus musculus, UniProt P63085)",,10 µM,100%
Cc1nn(CC(F)(F)F)cc1Nc1ncc(C2CC2)c(NCc2ccc(S(N)(=O)=O)cc2)n1,MAP3K11,radiometric,1 µM,89%
Cc1ccc(C(=O)Nc2ccc(CN3CCN(C)CC3)c(C(F)(F)F)c2)cc1C#Cc1cnc2cccnn12,"Serine/threonine-protein kinase 36 (STK36, Homo sapiens, UniProt Q9NRP7)",,23.5 nM,100%
FC(F)c1nc2ccccc2n1-c1nc(N2CCOCC2)nc(N2CCOCC2)n1,MAP3K1,,10 µM,92%
COc1cccc(CCNc2nc3cc(C(=O)O)ccc3c3cnccc23)c1,HIPK1,radiometric,1 µM,16%
CC(C)(O)[C@H]1CC[C@H](Nc2ccc3ncc(-c4cccc(C(F)(F)F)c4)n3n2)CC1,"cAMP-dependent protein kinase catalytic subunit gamma (PRKACG, Homo sapiens, UniProt P22612)",,1 µM,98.6%
O=C(O)c1ccc2c(c1)nc(Nc1ccc3ccccc3c1)c1ccncc12,HIPK1,radiometric,1 µM,13%
NS(=O)(=O)c1ccc(CNc2nc(Nc3cccc(NC(=O)N4CCCC4)c3)ncc2C2CC2)cc1,MAP3K11,radiometric,1 µM,72%
COc1cc(Nc2cnc(C#N)c(O[C@H](C)CN(C)C)n2)ncc1-c1cnn(C)c1,MAP3K1,radiometric,10 µM,99%
Cc1cnc(NC2CCOCC2)nc1-n1cnc(C(=O)NC(CN)c2cc(F)cc(Cl)c2)c1 (stereo not drawn),"Hepatocyte growth factor receptor (MET, Homo sapiens, UniProt P08581, D1228N)",radiometric,1 µM,97%
O=C(NCCCNc1ccnc(Nc2cccc(NC(=O)N3CCCC3)c2)n1)C1CCC1,MAP3K11,radiometric,1 µM,86%
